Shown are actives, neighbours in structure and some others; about 1.8% of the full set was active somewhere.
MT1-MMP act inh: MT1-MMP (human) activation inhibition. P50281. HT1080 RFP-PRO-GFP cells, GFP/RFP ratio fluorescence, overnight; percent of plate control window, DMSO zero. GFP/RFP ratio change, % at 20 µM. 0.061% of 360,000 active;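 active = GFP/RFP ratio change of at least 30% with cell ATP level not reduced by more than half and red fluorescence within 50% of control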
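Assay system: HT1080 RFP-PRO-GFP cells | Dosing: 20 µM single dose, 1% DMSO | Incubation: Cells overnight before dosing, compound overnight, 37 °C, 5% CO2 | Evaluation: GFP/RFP fluorescence ratio | Control set: DMSO-only wells and HT1080 RFP-L50D-GFP cell wells as references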
SKN-1 block: inhibitors of C. elegans SKN-1. C. elegans VP596 Pgst-4::GFP/RFP ratio, acrylamide-induced, 24 h. inhibition, % at 21.8 µM. 0.49% of 360,000 active;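 active = interference check ratio from 0.5 to 1.5 plus GFP to RFP signal ratio inhibition reaching or exceeding a fixed threshold, cut at about 30% in these data, passing the limit was not always enough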
MsrA act: activators of bovine methionine sulfoxide reductase A | purified bovine MsrA, absorbance read-out | activation, % at 10.6 µM | 0.3% of 360,000 active | AID 602163; in the data active = activation above about 7.5%
MsrA inh: inhibits bovine methionine sulfoxide reductase A; purified bovine MsrA, absorbance read-out; inhibition, % at 15.5 µM; 0.75% of 360,000 active; in the data active = inhibition above about 4.5%
beta cell repl: induces beta-cell replication in MIN6 cells. MIN6 cells proliferation, ATPlite luminescence, 48 h; cells starved in 0.2% serum; 100% = growth in 10% serum. proliferation, % at 10 µM. 0.29% of 330,000 active. AID 2380;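 active = compounds whose signal lies at least 3.5 SD above the mean of all wells on their plate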
DAGLB inh: blocks human DAGLB lipase activity; Q8NCG7; HEK293T DAGLB membrane lysate, EnzChek fluorogenic substrate; inhibition, % at 5.17 µM; 0.059% of 340,000 active; in the data active = inhibition above about 34%
Target sequence (Q8NCG7 whole entry, looked up): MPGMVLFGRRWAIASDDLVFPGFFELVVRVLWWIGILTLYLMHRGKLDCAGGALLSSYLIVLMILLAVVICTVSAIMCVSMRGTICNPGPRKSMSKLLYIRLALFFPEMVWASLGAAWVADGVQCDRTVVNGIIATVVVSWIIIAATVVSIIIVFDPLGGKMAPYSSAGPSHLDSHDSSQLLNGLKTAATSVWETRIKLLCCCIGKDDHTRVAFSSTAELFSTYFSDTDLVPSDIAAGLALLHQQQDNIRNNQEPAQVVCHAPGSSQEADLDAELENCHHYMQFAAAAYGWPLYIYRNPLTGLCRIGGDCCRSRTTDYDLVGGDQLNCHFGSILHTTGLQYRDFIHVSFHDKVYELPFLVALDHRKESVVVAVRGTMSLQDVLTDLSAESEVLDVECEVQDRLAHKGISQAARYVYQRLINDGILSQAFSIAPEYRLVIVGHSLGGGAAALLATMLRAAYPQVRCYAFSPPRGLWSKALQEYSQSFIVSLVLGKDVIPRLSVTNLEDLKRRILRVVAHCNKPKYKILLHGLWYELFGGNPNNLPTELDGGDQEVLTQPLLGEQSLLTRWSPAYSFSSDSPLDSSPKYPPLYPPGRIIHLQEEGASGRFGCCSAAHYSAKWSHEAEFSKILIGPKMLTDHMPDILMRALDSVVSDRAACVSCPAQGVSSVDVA
Of the large screens only hits and unclear results are named; the others gave an inactive call.

C[C@H](CO)N1C[C@H](C)[C@H](CN(C)C(=O)C2CCCCC2)OCc2cnnn2CCCC1=O	none (no result: MT1-MMP act inh, SKN-1 block, MsrA act, beta cell repl, DAGLB inh)
Cc1ccc(-c2cc3c(nn2)-c2ccccc2C3=O)cc1	none
CC(=O)Nc1cc(C(=O)N2CCCC2)ccc1S(=O)(=O)c1ccc(C)cc1	none
COC(=O)C1=C(C)N(Cc2ccccc2)C(=S)NC1c1cccc(Br)c1 (stereo not drawn)	none (no result: MT1-MMP act inh, SKN-1 block, MsrA act, beta cell repl, DAGLB inh)
Cn1nc([N+](=O)[O-])c(C(C#N)c2ccccn2)c(Cl)c1=O (stereo not drawn)	none
O=C(O)c1cc(C2CC2)nn1-c1ccccc1	none
O=C(NCC1CC1(Cl)Cl)Nc1ccc(Cl)c(Cl)c1 (stereo not drawn)	SKN-1 block 56.2
CCn1c2ccccc2c2cc(/C=N/NC(=O)c3cccc(C)c3)ccc21	SKN-1 block 45.1
COc1ccc(Nc2ccc3c(c2)=NC2(CCCCC2)[N+]=3[O-])cc1	MsrA inh 14.6
CC(=O)c1cccc(NC(=O)/C(=C\c2ccco2)NC(=O)c2ccco2)c1	none
CC(=O)CSc1ccc(-c2nc3cc(C)c(C)cc3[nH]2)cn1	MsrA inh 4.7
COC(=O)c1ccc(S(=O)(=O)NCc2ccc(S(N)(=O)=O)cc2)n1C	none
CC(C)(C)c1ccc(C2=CSC3=NCCN23)cc1	SKN-1 block 47.6
O=C(NCc1ccccc1Cl)C1CCN(c2cnccn2)CC1	none
COc1ccc(C(C)=O)cc1CSC(=S)N1CCSCC1	none (no result: MT1-MMP act inh, SKN-1 block, MsrA act, beta cell repl, DAGLB inh)
CCOC(=O)c1nnn(-c2nonc2N)c1CSc1ccccn1	MsrA act 8.0
Cc1cc(C(=O)OCC(=O)NCc2ccco2)c(C)n1-c1ccc(F)cc1	MsrA act 8.5
O=S(=O)(Nc1ccc(C(F)(F)F)cc1)c1cnc[nH]1	SKN-1 block 38
Cc1cccc(Cn2c(Sc3nc(C)cs3)nc3c2c(=O)[nH]c(=O)n3C)c1	SKN-1 block 40.4
Cc1ccc(C2CC(C(F)(F)F)n3nc(C(=O)NCc4c(C)nn(C)c4C)c(Cl)c3N2)cc1 (stereo not drawn)	SKN-1 block 46
CCCCN1C(=O)/C(=C/C=C2\SCCN2C)SC1=S	SKN-1 block 48
COc1ccc2c(c1)OC/C(=C/c1cccs1)C2=O	SKN-1 block 53.6
COc1ccccc1C(=O)Nc1ccc(-c2nnn(CC(=O)NCc3ccco3)n2)cc1	none
N/C(=N\OC(=O)Cc1cccs1)c1ccc(Cl)cc1	SKN-1 block 57.2
c1ccc(-c2noc(-c3cccc4ccccc34)n2)cc1	SKN-1 block 37.0
Fc1ccccc1-c1nc(-c2ccccc2)no1	none
COc1cc2ccccc2cc1C(=O)N/N=C/c1ccc2c(c1)OCO2	none
Nc1ccccc1O	MsrA act 9.4 (no result: MsrA inh)
Cc1ccccc1NC(=O)CCC(=O)OCC(=O)c1cccc([N+](=O)[O-])c1	SKN-1 block 37.2
Cc1ccc(C(=O)CCC(=O)N2CCN(c3ccc(F)cc3)CC2)cc1	none
COc1ccc(CN=C2NN=C(c3ccc(Cl)cc3)CS2)cc1	none
CC(=O)Nc1ccc2c(c1)Cc1c-2cc(Br)c(N)c1Br	SKN-1 block 37 (no result: beta cell repl)
COc1cc(/C=N/NC(=O)C(=O)NCc2cccnc2)ccc1O	none
Cc1cc(C)c(S(=O)(=O)N2CCCCC2)c(C)c1N(C)S(=O)(=O)c1ccccc1	MsrA act 9.7
Cc1ccc2nc(CN(C)C(=O)[C@H](CCc3ccccc3)NC(=O)[C@H]3O[C@@H](n4cnc5c(N)ncnc54)[C@H](O)[C@@H]3O)[nH]c2c1	none (no result: MT1-MMP act inh, SKN-1 block, MsrA act, beta cell repl, DAGLB inh)
Cc1ccc(NC(=O)CSc2nc(N)cc(=O)[nH]2)cc1S(=O)(=O)N1CCCCCC1	SKN-1 block 52.9
CCCCCCCCCCCCCCCC[N+](C)(C)CCN(Cc1ccc(OC)cc1)c1ncccn1	SKN-1 block 58.6 (no result: MsrA inh)
COC1=C/C(=C/c2c(N)n3nc(-c4ccc(C)cc4)sc3nc2=O)C=CC1=O	none (no result: beta cell repl)
CCCn1c(N)c(C(c2ccc(OC)cc2)N2CCN(c3ccccc3)CC2)c(=O)[nH]c1=O (stereo not drawn)	SKN-1 block 37.6
O=C(NS(=O)(=O)c1ccccc1[N+](=O)[O-])[C@H]1O[C@@H](n2ccc(=O)[nH]c2=O)[C@H](O)[C@@H]1O	none (no result: MT1-MMP act inh, SKN-1 block, MsrA act, beta cell repl, DAGLB inh)
COC(CNC(=O)c1cccnc1)OC	none
CC1(C)OC(C)(C)C(=N/O)/C1=N\N	none (no result: MT1-MMP act inh, SKN-1 block, MsrA act, beta cell repl, DAGLB inh)
c1cncc(C2Nc3ccccc3-c3nc4ccccc4n32)c1 (stereo not drawn)	none
COc1ccc2c(c1O)Cc1ccccc1C2=O	MT1-MMP act inh 35.2 (no result: MsrA inh)
CCN1/C(=C/c2ccc3ccccc3[n+]2CCCS(=O)(=O)[O-])C=Cc2cc(C)ccc21	SKN-1 block 39 (no result: beta cell repl)
Cc1ccc(NC(=O)c2ccc(F)cc2F)cc1	SKN-1 block 40.9
CCCCC(=O)NNC(=S)NC(=O)c1ccc(C)cc1	none
COc1nc(-c2ccccc2)nnc1-c1ccccc1	SKN-1 block 52 (no result: beta cell repl)
CC1CN(c2nn3c(=O)c4ccccc4nc3c3ccccc23)CC(C)O1 (stereo not drawn)	MsrA act 9.7
N#C/C(=C\c1ccco1)C(=O)NCC1CCCO1 (stereo not drawn)	MsrA inh 7.0
Cc1c(C)n(Cc2ccccc2)c2ccc(C(=O)OCCN(C)C)cc12	SKN-1 block 36.2
FC(F)(F)C1=CC(c2ccc(Cl)cc2)=NCCN1	SKN-1 block 36.1
COc1ccc(C(O)c2ncc(-c3cccc(OCc4ccccc4)c3)[nH]2)cc1F (stereo not drawn)	none (no result: MsrA inh, beta cell repl, DAGLB inh)
O=C1/C(=C/c2ccco2)CCc2ccccc21	SKN-1 block 65.2
COc1ccc(Cl)cc1-c1nc(-c2ccc(Br)o2)no1	none
CN(N=Nc1nc[nH]c1C(N)=O)C1CCCCC1	MsrA inh 4.6 (no result: beta cell repl, DAGLB inh)
CC(C)OC(=O)CN1CCN(C2c3ccccc3-c3ccccc32)CC1	SKN-1 block 38.2
CCOc1ccc(CO[C@@H]2O[C@H](CO)[C@@H](O)[C@H](O)[C@H]2NC(C)=O)cc1OC	none
O=C1N[C@@H](Cc2ccccc2)C(=O)N2[C@@H]1C[C@]1(Br)c3ccccc3N(S(=O)(=O)c3ccccc3)[C@H]21	none (no result: MT1-MMP act inh, SKN-1 block, MsrA act, DAGLB inh)
CC(=O)Nc1ccc(NC(=O)c2ccccc2Nc2ccccc2)cc1	none
C[C@H]1Cn2cnc(C(=O)N3CCN(C(=O)OC(C)(C)C)CC3)c2C(=O)N1	none (no result: MT1-MMP act inh, SKN-1 block, MsrA act, beta cell repl, DAGLB inh)
Cc1ccccc1C(=O)NC1CC2CCCC(C1)N2CC(C)C (stereo not drawn)	none (no result: beta cell repl)
COc1ccc(-c2cc3nc(NCC4CCCCC4)n(C)c(=O)c3s2)cc1OC	none (no result: beta cell repl, DAGLB inh)
O=C(O)COc1ccc(/C=N/NC(=O)C(O)(c2ccccc2)c2ccccc2)cc1	SKN-1 block 39.6
CCOc1ccc(Oc2ccc(C(F)(F)F)cc2NC(=O)C2=COCCO2)cc1	none
O=S(=O)(Nc1cccc(C(F)(F)F)c1)c1cnc[nH]1	none
